Data from ChEMBL document CHEMBL1833940, “Discovery of 3-(2,6-dichloro-3,5-dimethoxy-phenyl)-1-{6-[4-(4-ethyl-piperazin-1-yl)-phenylamino]-pyrimidin-4-yl}-1-methyl-urea (NVP-BGJ398), a potent and selective inhibitor of the fibroblast growth factor receptor family of receptor tyrosine kinase” (J Med Chem, 2011).
Activity calls are given as the source filed them. No cut-off for these calls is given here.

How the values were obtained:
BaF3 = test: Antiproliferative activity against mouse BAF3 cell line transformed with TEL-FGFR3 construct after 48 hrs by luciferase bioluminescent assay; assay type: functional, cell-based; conditions: BaF3, 48 h
Outline: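 IL-3-independent BaF3 or BaF3 Tel-TK cells were grown in RPMI-1640 with 10% FBS and seeded at 4250 cells/well in 384-well plates. Compound serially diluted in DMSO was pin-transferred, followed by 48 h at 37 °C, 5% CO2. Viability was read by Bright-Glo luciferase luminescence.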

[1] = Inhibition of BCR-ABL-mediated proliferation of mouse BAF3 cells transformed with TEL-Kinase construct; assay type: cell-based
[2] = Cmax in plasma of RT112/luc1 cells implanted athymic nude mouse at 5 mg/kg, iv by LC/MS/MS analysis; assay type: ADME, organism-based; parameters: dose 5 mg/kg, route intravenous
Outline: (§1)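 Female athymic nude mice carried subcutaneous RT112/luc1 tumors (5×10^6 cells, 50% Matrigel; about 300–400 mm3). Dosing was either 5 mg/kg iv by tail vein in NMP/PEG200 (1:9) or 20 mg/kg oral suspension in PEG300/D5W (2:1). Groups of mice (n = 4) were sacrificed at 0.083–24 h. Plasma and tumor levels were measured by LC-MS/MS (LOQ 5 ng/mL, 10 ng/g).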

[3] = Cmax in plasma of RT112/luc1 cells implanted athymic nude mouse at 20 mg/kg, po by LC/MS/MS analysis; assay type: ADME, organism-based; parameters: dose 20 mg/kg, route oral; outline: as §1
Plasma [4] = test: Dose normalized AUC in plasma of RT112/luc1 cells implanted athymic nude mouse at 5 mg/kg, iv by LC/MS/MS analysis; assay type: ADME, organism-based; parameters: dose 5 mg/kg, route intravenous; conditions: in vivo; outline: as §1
Plasma [5] = test: Dose normalized AUC in plasma of RT112/luc1 cells implanted athymic nude mouse at 20 mg/kg, po by LC/MS/MS analysis; assay type: ADME, organism-based; parameters: dose 20 mg/kg, route oral; conditions: in vivo; outline: as §1
[6] = Apparent terminal half life in Wistar rat at 5 mg/kg, iv by LC-MS/MS analysis; assay type: ADME, organism-based; parameters: dose 5 mg/kg, route intravenous; conditions: in vivo, read-out: t1/2 lambda z (converted)
Outline: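 Female Wistar rats. IV: 5 mg/kg into the femoral vein as a solution in NMP/PEG200 (1:9, v/v). Oral: monophosphate salt at 10 mg/kg (free base equivalents) as a solution in acetic acid–acetate buffer pH 4.6/PEG300. Plasma was taken by sublingual bleeding at 0.083–24 h, from staggered groups (n = 4) or one sequentially bled group. Assayed by LC-MS/MS (LOQ 10 ng/mL); noncompartmental analysis.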

[7] = Oral bioavailability in Wistar rat at 10 mg/kg; assay type: ADME, organism-based; conditions: in vivo
Outline: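 Female Wistar rats received 5 mg/kg iv into the femoral vein in NMP/PEG200 (1:9), or the monophosphate salt orally at 10 mg/kg (free base) in acetate buffer pH 4.6/PEG300. Serial sublingual plasma samples were taken from 0.083 to 24 h.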

[8] = Antiproliferative activity against human JMSU1 cells overexpressing wild type FGFR3 after 72 hrs; assay type: functional, cell-based; conditions: JMSU-1, 72 h
Outline: (§2)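 Bladder cancer lines from ATCC or DSMZ were seeded in 96-well plates (RT4, RT112 at 8500 cells/well; others at 5000 cells/well) in growth medium. Compound dilutions or DMSO were added 24 h later and incubated 72 h. Cells were fixed with glutaraldehyde, stained with 0.05% methylene blue and eluted with 3% HCl, then OD650 nm was read.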

UMUC3 = test: Antiproliferative activity against human UM-UC-3 cells after 72 hrs; assay type: functional, cell-based; conditions: UMUC3, 72 h; outline: as §2
[9] = biological target: Receptor tyrosine-protein kinase erbB-4 (Homo sapiens, UniProt Q15303); test: Inhibition of recombinant ERBB4
Outline: (§3)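 Purified recombinant kinases under optimized conditions with peptide substrates. ATP was set at each kinase's Km. Phosphorylation was read by microfluidic mobility-shift separation of substrate and product; IC50 determined.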

[10] = biological target: Insulin-like growth factor 1 receptor (Homo sapiens, UniProt P08069); test: Inhibition of recombinant IGF1R; outline: as §3
Sequence of Insulin-like growth factor 1 receptor (P08069 31-736 limits assumed): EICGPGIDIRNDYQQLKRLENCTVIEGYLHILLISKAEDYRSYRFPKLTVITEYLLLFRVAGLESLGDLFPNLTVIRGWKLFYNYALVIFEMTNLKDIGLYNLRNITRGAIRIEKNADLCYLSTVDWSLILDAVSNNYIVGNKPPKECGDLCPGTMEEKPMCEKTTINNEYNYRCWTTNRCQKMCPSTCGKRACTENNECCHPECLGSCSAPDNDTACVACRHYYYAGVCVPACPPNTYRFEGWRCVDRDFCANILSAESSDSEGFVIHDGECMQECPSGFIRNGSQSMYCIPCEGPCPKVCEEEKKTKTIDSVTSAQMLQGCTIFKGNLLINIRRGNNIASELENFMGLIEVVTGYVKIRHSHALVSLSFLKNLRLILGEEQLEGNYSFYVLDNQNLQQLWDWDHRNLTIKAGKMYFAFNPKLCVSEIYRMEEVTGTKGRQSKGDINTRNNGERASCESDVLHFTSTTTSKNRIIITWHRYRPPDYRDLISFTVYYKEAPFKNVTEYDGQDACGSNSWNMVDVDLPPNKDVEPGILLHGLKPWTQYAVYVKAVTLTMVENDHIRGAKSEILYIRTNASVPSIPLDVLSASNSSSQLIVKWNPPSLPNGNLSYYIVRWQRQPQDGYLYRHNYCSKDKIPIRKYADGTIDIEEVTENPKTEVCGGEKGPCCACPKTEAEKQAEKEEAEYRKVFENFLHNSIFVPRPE
Sequence of Insulin-like growth factor 1 receptor (P08069 741-1367 limits assumed): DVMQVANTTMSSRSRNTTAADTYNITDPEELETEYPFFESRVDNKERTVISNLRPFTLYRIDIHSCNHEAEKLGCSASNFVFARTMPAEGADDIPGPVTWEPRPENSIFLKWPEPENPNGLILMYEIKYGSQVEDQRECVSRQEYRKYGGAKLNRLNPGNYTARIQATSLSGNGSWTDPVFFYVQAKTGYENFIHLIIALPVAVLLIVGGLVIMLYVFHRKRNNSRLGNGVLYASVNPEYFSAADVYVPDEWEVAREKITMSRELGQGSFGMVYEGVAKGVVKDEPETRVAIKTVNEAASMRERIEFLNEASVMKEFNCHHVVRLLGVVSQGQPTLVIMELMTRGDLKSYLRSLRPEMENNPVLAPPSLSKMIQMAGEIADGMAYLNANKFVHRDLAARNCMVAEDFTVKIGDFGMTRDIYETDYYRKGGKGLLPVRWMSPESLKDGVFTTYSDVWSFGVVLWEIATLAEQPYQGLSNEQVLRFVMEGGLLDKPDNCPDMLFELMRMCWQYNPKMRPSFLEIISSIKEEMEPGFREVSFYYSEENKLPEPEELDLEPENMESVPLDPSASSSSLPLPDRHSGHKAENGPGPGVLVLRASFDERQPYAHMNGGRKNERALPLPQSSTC

Insulin receptor = Insulin receptor (Homo sapiens, UniProt P06213); test: Inhibition of recombinant INSR
Sequence of Insulin receptor (P06213 28-758 limits assumed): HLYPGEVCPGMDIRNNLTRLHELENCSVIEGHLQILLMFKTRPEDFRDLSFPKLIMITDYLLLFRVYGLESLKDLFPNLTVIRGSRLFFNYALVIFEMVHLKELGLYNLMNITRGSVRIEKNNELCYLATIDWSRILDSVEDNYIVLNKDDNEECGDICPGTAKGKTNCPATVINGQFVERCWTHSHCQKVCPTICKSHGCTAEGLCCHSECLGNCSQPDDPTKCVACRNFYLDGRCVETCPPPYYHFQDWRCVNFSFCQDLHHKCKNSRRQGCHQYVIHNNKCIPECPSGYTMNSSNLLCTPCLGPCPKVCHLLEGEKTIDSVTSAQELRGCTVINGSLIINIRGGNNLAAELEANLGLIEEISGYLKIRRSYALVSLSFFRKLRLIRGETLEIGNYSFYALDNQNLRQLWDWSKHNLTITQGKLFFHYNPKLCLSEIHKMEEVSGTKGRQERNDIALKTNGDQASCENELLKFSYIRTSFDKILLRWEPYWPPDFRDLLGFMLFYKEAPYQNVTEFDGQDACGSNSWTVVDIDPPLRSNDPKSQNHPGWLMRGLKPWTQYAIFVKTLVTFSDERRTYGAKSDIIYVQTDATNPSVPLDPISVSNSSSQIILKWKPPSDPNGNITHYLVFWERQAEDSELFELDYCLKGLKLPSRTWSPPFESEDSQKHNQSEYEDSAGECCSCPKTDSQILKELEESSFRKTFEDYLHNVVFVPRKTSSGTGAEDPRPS
Sequence of Insulin receptor (P06213 763-1382 limits assumed): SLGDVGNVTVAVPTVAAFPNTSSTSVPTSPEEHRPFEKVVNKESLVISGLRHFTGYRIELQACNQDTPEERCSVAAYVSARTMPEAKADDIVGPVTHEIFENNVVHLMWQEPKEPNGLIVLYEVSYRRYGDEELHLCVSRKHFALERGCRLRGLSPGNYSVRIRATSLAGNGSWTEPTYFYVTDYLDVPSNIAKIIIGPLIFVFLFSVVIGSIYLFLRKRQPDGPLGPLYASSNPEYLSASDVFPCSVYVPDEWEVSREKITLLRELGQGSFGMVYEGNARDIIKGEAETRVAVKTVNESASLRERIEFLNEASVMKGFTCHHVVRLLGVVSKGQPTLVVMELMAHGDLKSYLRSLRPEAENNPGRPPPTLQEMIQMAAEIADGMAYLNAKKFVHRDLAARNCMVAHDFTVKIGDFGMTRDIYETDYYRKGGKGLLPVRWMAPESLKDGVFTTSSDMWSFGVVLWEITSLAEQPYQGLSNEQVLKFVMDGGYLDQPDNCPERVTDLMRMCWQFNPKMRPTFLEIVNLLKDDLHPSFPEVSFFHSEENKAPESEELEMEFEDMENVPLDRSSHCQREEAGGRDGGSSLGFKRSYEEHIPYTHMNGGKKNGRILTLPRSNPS
Outline: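 Purified recombinant kinases under optimized conditions, with peptide substrates and ATP at each kinase's Km. Phosphorylation was read out by microfluidic mobility shift, and IC50 values were obtained.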

[11] = biological target: Protein kinase C theta type (Homo sapiens, UniProt Q04759); test: Inhibition of recombinant PKCtheta; outline: as §3
Sequence of Protein kinase C theta type (Q04759 whole entry): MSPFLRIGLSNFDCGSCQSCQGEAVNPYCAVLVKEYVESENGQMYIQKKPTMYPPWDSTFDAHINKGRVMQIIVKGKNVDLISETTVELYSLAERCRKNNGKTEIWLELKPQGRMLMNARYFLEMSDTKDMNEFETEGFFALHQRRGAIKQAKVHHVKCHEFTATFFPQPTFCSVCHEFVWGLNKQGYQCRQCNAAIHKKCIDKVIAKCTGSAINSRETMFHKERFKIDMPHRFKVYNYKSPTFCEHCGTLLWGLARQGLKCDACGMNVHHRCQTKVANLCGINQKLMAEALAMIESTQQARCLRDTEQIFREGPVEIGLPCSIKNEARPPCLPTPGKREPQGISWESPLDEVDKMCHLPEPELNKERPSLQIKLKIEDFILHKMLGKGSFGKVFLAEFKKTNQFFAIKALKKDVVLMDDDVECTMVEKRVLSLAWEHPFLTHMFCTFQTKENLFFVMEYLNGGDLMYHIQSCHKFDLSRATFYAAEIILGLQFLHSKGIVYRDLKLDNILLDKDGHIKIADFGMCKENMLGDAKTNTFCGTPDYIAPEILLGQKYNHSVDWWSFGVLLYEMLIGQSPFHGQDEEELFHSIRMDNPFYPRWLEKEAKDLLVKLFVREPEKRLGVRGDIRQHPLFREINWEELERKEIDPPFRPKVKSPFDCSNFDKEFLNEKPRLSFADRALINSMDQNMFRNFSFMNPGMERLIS

[12] = biological target: Serine/threonine-protein kinase N1 (Homo sapiens, UniProt Q16512); test: Inhibition of recombinant PKN1; outline: as §3
[13] = biological target: Proto-oncogene tyrosine-protein kinase receptor Ret (Homo sapiens, UniProt P07949); test: Inhibition of recombinant RET
Sequence of Proto-oncogene tyrosine-protein kinase receptor Ret (P07949 whole entry): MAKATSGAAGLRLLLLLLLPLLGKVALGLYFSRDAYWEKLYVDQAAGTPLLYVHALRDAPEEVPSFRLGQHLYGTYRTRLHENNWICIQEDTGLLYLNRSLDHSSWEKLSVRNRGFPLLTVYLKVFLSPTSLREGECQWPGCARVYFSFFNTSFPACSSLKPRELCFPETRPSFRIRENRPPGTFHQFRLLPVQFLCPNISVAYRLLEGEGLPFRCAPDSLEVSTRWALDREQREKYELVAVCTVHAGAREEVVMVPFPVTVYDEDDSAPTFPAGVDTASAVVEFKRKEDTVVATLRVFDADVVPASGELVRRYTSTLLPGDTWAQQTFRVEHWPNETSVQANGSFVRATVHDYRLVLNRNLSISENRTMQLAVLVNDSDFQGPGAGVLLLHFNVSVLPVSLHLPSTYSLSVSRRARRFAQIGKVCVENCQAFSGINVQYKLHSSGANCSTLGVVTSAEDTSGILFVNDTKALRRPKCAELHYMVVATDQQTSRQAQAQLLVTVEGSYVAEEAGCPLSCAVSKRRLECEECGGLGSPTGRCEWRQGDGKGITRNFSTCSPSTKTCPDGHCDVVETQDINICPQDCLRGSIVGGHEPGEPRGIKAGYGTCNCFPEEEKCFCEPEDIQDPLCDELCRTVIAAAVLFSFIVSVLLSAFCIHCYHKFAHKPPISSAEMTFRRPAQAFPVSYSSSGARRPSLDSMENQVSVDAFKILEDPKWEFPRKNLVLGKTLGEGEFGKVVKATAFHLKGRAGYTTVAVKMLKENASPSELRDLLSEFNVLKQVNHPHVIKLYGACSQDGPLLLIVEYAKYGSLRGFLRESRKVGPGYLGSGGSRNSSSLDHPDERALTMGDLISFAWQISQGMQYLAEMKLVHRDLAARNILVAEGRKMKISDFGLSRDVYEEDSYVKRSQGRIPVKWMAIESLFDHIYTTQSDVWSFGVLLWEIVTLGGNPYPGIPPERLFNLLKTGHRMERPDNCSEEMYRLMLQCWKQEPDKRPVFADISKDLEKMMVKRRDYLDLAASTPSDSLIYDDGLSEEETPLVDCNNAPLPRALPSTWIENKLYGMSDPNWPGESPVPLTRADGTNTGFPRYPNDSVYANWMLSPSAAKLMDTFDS
Outline: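 Purified recombinant kinases were tested under optimized conditions with peptide substrates. ATP was set at each kinase's Km. Phosphorylation was read out by microfluidic mobility shift, and IC50 values were determined.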

RT-112 = test: Antitumor activity against human RT112 cells xenografted in athymic nude mouse assessed as tumor stasis at 30 mg/kg, po administered for 12 days; assay type: functional, organism-based; parameters: dose 30 mg/kg
Outline: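 Female HsdNpa:Athymic Nude-nu mice received RT112/luc1 cells (luciferase retroviral line; about 1–2×10^5 cells) into the bladder lumen. Oral treatment started 14 days after inoculation: suspension in PEG300/D5W (2:1) at 10 or 30 mg/kg/qd for 12 days. Tumor burden was measured by IVIS bioluminescence 10 min after iv D-luciferin. T/C was computed from change in light emission; ANOVA with Dunnett's test.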

Rattus norvegicus = test: Inhibition of FGFR autophosphorylation in RT112 tumor bearing nude rowett rat assessed as decrease in pFRS2 concentration at 4.25 mg/kg, po administered as a single dose by Western blot analysis; assay type: functional, organism-based; parameters: dose 4.25 mg/kg
Outline: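 RT112 tumor-bearing nude Rowett rats (n = 4) received a single oral dose of monophosphate salt at 4.25 or 8.51 mg/kg free base. Tumors were collected at time points up to 24 h and lysed in Tris/Triton buffer with vanadate and protease inhibitors. Western blots were run for pFRS2(Tyr196) and pMAPK, with total FRS2, total MAPK or β-tubulin as loading controls.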

Tumour = test: Drug uptake in tumour of nude Rowett rat bearing human RT112 cells at 8.51 mg/kg, po administered as a single dose after 16 hrs by LC-MS/MS analysis; assay type: ADME, organism-based, Neoplasm, RT-112; parameters: dose 8.51 mg/kg, route oral; conditions: in vivo
Outline: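 Nude Rowett rats bearing subcutaneous RT112 tumors (n = 4) received a single gavage of monophosphate salt at 4.25 or 8.51 mg/kg free base in acetate buffer pH 4.6/PEG300. Tumors were collected at intervals after dosing, frozen and homogenized in an equal volume of ice-cold PBS. Compound levels were measured by LC-MS/MS (LOQ 3 ng/mL).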

## CCN1CCN(c2ccc(Nc3cc(N(C)C(=O)Nc4c(Cl)c(OC)cc(OC)c4Cl)ncn3)cc2)CC1.O=P(O)(O)O [INFIGRATINIB PHOSPHATE]
BaF3
  IC50: 2 nM
[1]
  IC50: 2190 nM
[2]
  Cmax: 860 nM
[3]
  Cmax: 420 nM
Plasma [4]
  AUC/dose: 0.6 µM·h
Plasma [5]
  AUC/dose: 0.18 µM·h
[6]
  half-life: 4.5 h
[7]
  bioavailability: 51%
[8]
  IC50: 15 nM
UMUC3
  IC50: > 3000 nM
[9]
  IC50: > 10000 nM
[10]
  IC50: > 10000 nM
Insulin receptor
  IC50: > 10000 nM
[11]
  IC50: > 10000 nM
[12]
  IC50: > 10000 nM
[13]
  IC50: > 10000 nM
RT-112
  Activity: Active
Rattus norvegicus
  inhibition: Active
Tumour
  Drug uptake: 0.62 nmol/g
